Screening data deposited in PubChem by several laboratories.
Hits are enriched below; roughly 6.4% of the tested compounds scored in any of these assays.
PostGolgi ctrl: growth of the yeast control strain, post-Golgi counter-screen. efflux-deficient yeast background strain, growth absorbance A615, 16 h. inhibition, % at 10 µM. 5% of 98,000 active. AID 738
PLK1 PBD inh: Plk1 (human) PBD binding inhibition; P53350; Plk1 PBD phosphopeptide binding, fluorescence polarization; inhibition, %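 (tested at about 20 µM)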; 0.13% of 97,000 active; AID 693; in the data active means inhibition above about 34%, passing the limit was not always enough
EphB4 ephrin blk: antagonists of human EphB4-ephrin-B2 interaction | EphB4 LBD / TNYL-RAW-Alexa532 peptide, fluorescence polarization | inhibition, % at 7 µM | 0.15% of 97,000 active;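 active means inhibition above the screen-wide mean inhibition plus 3 SD, cut at about 15% in these data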;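 further: 0% = DMSO wells and 100% = excess unlabeled TNYL-RAW peptide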
PLK1 kinase inh: PLK1 (human) kinase inhibition; 0.53% of 97,000 active; AID 619; inhibition, % at 10 µM; P53350; recombinant PLK1 kinase, TR-FRET peptide phosphorylation;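 active means inhibition of 50% or more in the single-concentration screen; inactive means inhibition below 50%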;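 further: 0% = DMSO max control and 100% = H-89 dihydrochloride min control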
PostGolgi yeast: growth inhibition of a yeast mutant, post-Golgi transport screen. post-Golgi transport phenotypic cell assay. inhibition, % at 10 µM. 0.9% of 98,000 active. AID 739;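 further: yeast cells grown in 1536-well plates; yeast grown about 18 h at 30C before absorbance read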
HIV Rev-RRE inh: inhibitors of HIV-1 Rev-RRE RNA interaction; P05866; Rev peptide-RRE RNA binding, FRET; inhibition, % at 8 µM; 0.79% of 97,000 active; AID 704;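 active means inhibition above the screen-wide mean plus 3 SD, cut at about 35% in these data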;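 further: 0% = median DMSO wells and 100% = median Neomycin B control wells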
Target sequence (P05866 whole entry, looked up): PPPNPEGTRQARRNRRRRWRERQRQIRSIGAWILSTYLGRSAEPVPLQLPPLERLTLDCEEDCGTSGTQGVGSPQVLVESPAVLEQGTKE
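Test system: Cy5-tagged RRE RNA duplex with fluorescein-tagged Rev peptide; Probe or stimulus: labelled Rev peptide; Schedule: 5 min preincubation and 15 min binding, 25 °C; Signal: FRET fluorescence readout; Evaluation: % inhibition from 671/540 nm acceptor-to-donor ratio, scaled between controls; Control set: DMSO and neomycin B.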
Active calls of the source: *; . = not tested or not shown. Unless noted, no stated cut-off is given here; in the data, active means inhibition above about 30%; inactive means the rest.

SMILES	PostGolgi ctrl	PLK1 PBD inh	EphB4 ephrin blk	PLK1 kinase inh	PostGolgi yeast	HIV Rev-RRE inh
COc1ccc(C2Oc3ccccc3C3=C2C(c2cccs2)n2ncnc2N3)cc1 (centres undefined)	19.0	-25.7	-9.9	1.3	-14.3	13.0
CC1CCN(C(=O)Cn2cc3c(n2)CCCC3)CC1	10.1	-20.5	-0.2	-7.7	5.8	5.2
Cc1cccc2cc(CN(C(=O)c3cnccn3)C3CCCCC3)c(Cl)nc12	33.0*	-26.2	-5.0	-10.5	-4.4	1.8
COc1ccc(-c2nnn(CC(=O)Nc3sc4c(c3C#N)CCCC4)n2)cc1	2.6	1.6	-2.1	-5.8	-2.0	-1.2
COC(=O)c1ccc(CSc2nc3ccccc3c(=O)n2Cc2ccco2)o1	33.7*	9.2	-6.8	1.3	-7.2	4.2
CCN(CC(=O)Nc1ccccc1C(=O)OC)S(=O)(=O)c1ccc(OC)cc1	39.6*	-11.4	5.0	-0.7	-6.0	8.4
O=C(Nc1ccc2snnc2c1)N1CCN(c2ccccc2)CC1	.	10.5	7.9	-8.9	.	-0.7
Fc1ccc(CSc2nncn2NCc2ccc3c(c2)OCO3)cc1	2.3	9.6	3.7	19.0	14.9	2.1
COc1ccc(N2CCN(c3oc(-c4ccco4)nc3C#N)CC2)cc1	-3.3	-7.1	-1.6	-5.8	31.6*	4.1
Cc1nn(-c2ccccc2)c(OC(=O)c2cccs2)c1S(=O)(=O)c1ccc([N+](=O)[O-])cc1	-4.5	-10.9	-1.5	-3.1	-2.2	4.8
Brc1ccccc1-c1nnc2sc(-c3ccc4c(c3)OCCO4)nn12	60.5*	0.4	-2.4	-4.0	2.9	12.4
CCOC(=O)Nc1sc2nc(C)cc(C)c2c1-n1cccc1	41.4*	7.2	-13.0	-3.8	9.1	2.3
COc1ccc(S(=O)(=O)NC2CC3CCC2C3)cc1Cl (centres undefined)	94.9*	-9.9	1.6	-8.9	81.4*	13.2
Cc1cc(NC(=O)c2c(F)cccc2F)n(-c2nc3ccccc3[nH]2)n1	30.0*	-5.2	-1.5	-8.8	-0.7	-1.1
Cc1nn(-c2ccc(C(=O)O)cc2)c(C)c1Oc1ccccc1O	2.5	-13.0	2.2	-12.6	-7.1	8.6
COc1ccc(N2CCN(Cc3cc(=O)oc4cc5c(cc34)CCCC5)CC2)cc1	11.7	-4.0	-1.8	-4.2	-8.3	4.1
CCOC(=O)CN1C(=O)C(C)(C)Oc2ccc(C(=O)Nc3ccccc3)cc21	14.7	9.6	5.7	9.8	8.6	5.6
COC(=O)c1ccccc1NC(=O)c1cnn2c(C(F)F)cc(C3CC3)nc12	42.9*	-1.1	4.7	-13.4	17.5	11.1
Cc1ccc(C)c(N2CCN(C(=O)C3CCN(c4nnc(N5CCCC5=O)s4)CC3)CC2)c1	.	-14.7	-2.9	-5.6	.	3.0
Cc1cc(N2CCN(C(=O)c3ccco3)CC2)n2ncnc2n1	.	-22.8	4.4	-8.6	.	8.3
COc1ccc(/C=C(/C(=O)Nc2ccccc2C(=O)NC(C)C)c2ccccc2)cc1	29.5	17.4	-6.9	-11.8	2.1	6.5
O=C1CC(N2CCN(C3CCc4ccccc4C3)CC2)C(=O)N1c1ccccc1 (centres undefined)	.	-7.0	-7.0	-4.5	.	0.2
COc1ccc(C(=O)C(CN2CCCC2)c2ccccc2)cc1 (centres undefined)	-1.6	12.1	2.8	-4.8	-4.3	4.4
Cc1ccc(C2NC(=O)c3c(sc4c3CCN(C)C4)N2)s1 (centres undefined)	25.7	-22.2	0.4	0.9	15.3	75.0*
CN1CCc2c(sc3c2C(=O)NC(c2ccccn2)N3)C1 (centres undefined)	6.2	-8.1	1.6	-0.5	-1.2	43.4*
SMILES	PostGolgi ctrl	PLK1 PBD inh	EphB4 ephrin blk	PLK1 kinase inh	PostGolgi yeast	HIV Rev-RRE inh
Cc1cc(/C=N/n2cnnc2)c(C)n1-c1ccc(OCc2ccc(Cl)cc2)cc1	77.6*	-23.8	-1.0	-3.7	10.8	1.1
Cc1cc(NC(=O)CCC(=O)N(c2ccc(F)cc2)C2(C(=O)NC3CCCCC3)CCCC2)no1	39.3*	-12.2	-9.5	-12.6	6.0	-0.3
NS(=O)(=O)c1cccnc1Nc1c(Cl)cccc1Cl	31.9*	6.9	4.1	-6.0	-6.7	3.2
COC(=O)Cn1cc(/C=N/NC(=O)c2ccc(C#N)cc2F)c2ccccc21	40.2*	-5.6	-1.6	-15.1	2.1	5.8
O=S(=O)(c1ccc(Cl)cc1)c1snnc1-c1ccccc1	34.2*	-4.4	3.5	-7.5	6.1	11.5
O=C1c2ccccc2C(=O)N1CCCCN(C(=O)c1ccco1)c1ccc(Cl)cc1	30.6*	0.3	-1.7	-17.1	2.4	-1.8
CC(=O)NCCn1c(SCc2ccc(C)cc2)nc2ccccc2c1=O	33.7*	-3.2	5.2	-9.0	3.5	0.5
O=C1N/C(=C\c2ccc(O)cc2)C(=O)c2ccccc21	11.6	12.7	4.5	-13.6	5.6	68.7*
O=C1CC(N2CCN(Cc3ccc4c(c3)OCO4)CC2)C(=O)N1c1ccccc1 (centres undefined)	40.0*	-11.9	6.5	17.2	-0.5	10.1
Cc1sc(NC(=O)c2ccco2)nc1-c1ccccc1	21.2	8.6	4.6	-2.4	4.1	5.9
Cc1cccc(NC(=O)CCSc2nncn2C)c1	.	-20.3	-0.6	-10.8	.	4.2
CCOc1ccc(C(=O)NN2C(=O)C3C4C=CC(O4)C3C2=O)cc1 (centres undefined)	10.7	-13.2	-5.1	-6.8	2.8	3.1
O=[N+]([O-])c1c(C(Cl)Cl)nn(-c2ccccc2)c1N1CCCC1	31.0*	13.5	2.9	-5.4	-0.8	8.9
CCOC(=O)c1cccc(NC(=O)C2CCN(S(=O)(=O)c3cccs3)CC2)c1	9.4	-19.2	-1.3	-26.2	3.9	15.3
CCn1c(-c2ccccc2Cl)nn(CC(=O)Nc2cc(Cl)ccc2Cl)c1=S	26.9	13.8	3.8	-5.9	-4.7	6.8
O=C(COc1ccc(Cl)cc1Cl)NCCCCc1ccccc1	42.5*	41.4	-4.6	-9.1	-4.5	13.3
O=C1c2ccccc2C(=O)N1CCCCCc1nc(-c2ccccc2)no1	49.0*	-8.3	-3.3	-11.0	8.4	3.6
O=C1OC(c2ccc3c(c2)OCO3)N(C(=O)c2ccc(Cl)c(Cl)c2)c2ccccc21 (centres undefined)	30.0*	-1.1	3.5	-12.6	-2.9	10.7
COc1ccc(C2CC(c3ccccc3)=NN2c2ccc(/C=N/NC(=O)c3ccncc3)cc2)cc1 (centres undefined)	9.7	-9.4	-0.8	-2.6	4.7	7.7
CCCCNC(=O)c1ccc(NC(=O)C2CCCO2)cc1 (centres undefined)	12.6	.	.	.	-2.4	.
Cc1cc2nc(N)sc2cc1[N+](=O)[O-]	9.2	3.6	-9.7	-10.2	-10.0	1.1
O=C(CCn1c(=O)sc2ccccc21)Nc1nc2ccccc2s1	59.9*	7.6	0.4	-12.0	-4.4	6.0
CCN(CC)c1nc2ccccc2nc1C(C#N)C(=O)NCCc1ccccc1 (centres undefined)	32.9*	19.7	-7.1	-3.8	1.9	34.0
CC1CCCCC1NC(=O)Cn1ncc2ccccc21 (centres undefined)	13.1	-15.1	2.6	-7.7	-2.4	7.2
CCCc1ccc(-c2cc(C(=O)N/N=C/c3ccc([N+](=O)[O-])o3)c3ccccc3n2)cc1	31.8*	-3.9	-0.8	-8.3	5.9	2.2
